Test results from ChEMBL document CHEMBL1154636, “Exploring the importance of piperazine N-atoms for sigma(2) receptor affinity and activity in a series of analogs of 1-cyclohexyl-4-[3-(5-methoxy-1,2,3,4-tetrahydronaphthalen-1-yl)propyl]piperazine (PB28)” (J Med Chem, 2009).
pEC50, pKi: −log10 of the molar value.

How the values were obtained:
[1] = Displacement of [3H]DTG form sigma 2 receptor in Wistar Hannover rat liver membrane by radioreceptor binding assay; type: cell membranes
Summary of the method: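 Specific binding was defined with DTG (85-96%). IC50 came from six to nine drug concentrations, in two or three experiments with duplicate samples.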

[2] = Selectivity ratio of Ki for sigma 2 receptor in Wistar Hannover rat liver membrane to Ki for sigma 1 receptor in Dunkin guinea pig brain; type: cell membranes
Summary of the method: (§1)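 Ratios were calculated from Ki values. Sigma-1 Ki was measured with (+)-[3H]-pentazocine on guinea-pig brain membranes without cerebellum. […] Each IC50 came from six to nine concentrations, in two or three experiments with duplicates.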

[3] = target: Sigma non-opioid intracellular receptor 1 (Cavia porcellus, UniProt Q60492); experiment: Displacement of [3H](+)-pentazocine ((+)-[2S-(2R,6R,11R)]-1,2,3,4,5,6-hexahydro-6,11-dimethyl- 3-(3-methyl-2-butenyl)-2,6-methano-3-benzazocine- 8-ol) from sigma 1 receptor in Dunkin guinea pig brain membrane by radioreceptor binding assay; type: cell membranes
Chain of Sigma non-opioid intracellular receptor 1 (Cavia porcellus, UniProt Q60492) (Q60492 whole entry): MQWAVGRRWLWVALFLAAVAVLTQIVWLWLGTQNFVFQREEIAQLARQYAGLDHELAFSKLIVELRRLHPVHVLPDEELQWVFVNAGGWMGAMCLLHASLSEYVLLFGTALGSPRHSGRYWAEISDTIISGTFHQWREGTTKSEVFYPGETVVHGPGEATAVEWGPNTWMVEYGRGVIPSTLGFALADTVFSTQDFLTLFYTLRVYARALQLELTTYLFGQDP
Summary of the method: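 IC50 came from six to nine concentrations, in two or three experiments with duplicate samples. Compounds were tested as hydrochloride salts, or as methylammonium iodides where applicable.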

SK-N-SH [4] = experiment: Antiproliferative activity against human SK-N-SH cells after 48 hrs by MTT assay; type: functional, cell-based
Summary of the method: (§2)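 Human SK-N-SH neuroblastoma cells were grown in RPMI 1640 with 10% FBS, 2 mM glutamine, penicillin/streptomycin, 1 mM pyruvate and 1% non-essential amino acids at 37 °C under 5% CO2. Cells were plated at 10 000/well and dosed next day at 1–100 μM, with solvent (ethanol, DMSO) controls. After 48 h, 0.5 mg/mL MTT was added for 3 h at 37 °C. Formazan was dissolved in DMSO and read at 570 and 630 nm.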

[5] = target: T1, 3-beta-hydroxysteroid-Delta(8),Delta(7)-isomerase (Cavia porcellus, UniProt Q60490); experiment: Displacement of [3H](+/-)-emopamil from EBP in Dunkin guinea pig liver membrane by radioreceptor binding assay; type: cell membranes
T1 sequence (Q60490 whole entry): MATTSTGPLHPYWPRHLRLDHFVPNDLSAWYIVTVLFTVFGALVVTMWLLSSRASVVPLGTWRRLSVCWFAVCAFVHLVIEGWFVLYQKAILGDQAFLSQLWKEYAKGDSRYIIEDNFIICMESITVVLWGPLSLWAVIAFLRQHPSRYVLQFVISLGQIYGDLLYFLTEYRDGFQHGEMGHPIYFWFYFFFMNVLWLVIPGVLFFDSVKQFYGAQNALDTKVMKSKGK

SK-N-SH [6] = experiment: Inhibition of human SK-N-SH cell proliferation at 100 uM after 48 hrs by MTT assay; type: functional; summary of the method: as §2
[7] = Selectivity ratio of Ki for sigma 1 receptor in Dunkin guinea pig brain membrane to Ki for sigma 2 receptor in Wistar Hannover rat liver membrane; type: cell membranes; summary of the method: as §1
[8] = Binding affinity to sigma 2 receptor in human SK-N-SH cells; type: cell-based
[9] = Displacement of [3H]DTG form sigma receptor in guinea pig brain; parameters: species or system Cavia porcellus
[10] = target: Sigma non-opioid intracellular receptor 1 (Rattus norvegicus, UniProt Q9R0C9); experiment: Displacement of [3H](+/-)-pentazocine from sigma 1 receptor in rat whole brain
Chain of Sigma non-opioid intracellular receptor 1 (Rattus norvegicus, UniProt Q9R0C9) (Q9R0C9 whole entry): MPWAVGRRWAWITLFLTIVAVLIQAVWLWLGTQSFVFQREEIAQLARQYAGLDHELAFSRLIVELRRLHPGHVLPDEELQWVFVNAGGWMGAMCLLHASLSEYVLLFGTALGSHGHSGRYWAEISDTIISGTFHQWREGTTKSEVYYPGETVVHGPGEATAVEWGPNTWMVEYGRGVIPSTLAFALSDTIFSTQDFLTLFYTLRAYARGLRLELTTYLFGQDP

[11] = Displacement of [3H]DTG form sigma 2 receptor in rat liver membrane; type: cell membranes
Summary of the method: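 IC50 taken from six to nine drug concentrations, two or three experiments with duplicate samples, and converted to Ki. Tested as hydrochloride salts, or as methylammonium iodide salts for the quaternized analogs.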

SMILES: COc1cccc2c1CCCC2CCCN1CCOCC1 (stereo unspecified)
- pKi [1]: 6.35
- Ratio Ki [2]: 49
- pKi [3]: 8.04

SMILES: COc1cccc2c1CCCC2CCCC1CCN(C2CCCCC2)CC1 (stereo unspecified)
- pKi [1]: 7.58
- pEC50 (SK-N-SH [4]): 5.85
- Ratio Ki [2]: 24
- pKi [3]: 8.96
- pKi [5]: 8.84

SMILES: COc1cccc2c1CCCC2OCCN1CCC(C2CCCCC2)CC1 (stereo unspecified)
- pKi [1]: 6.79
- Ratio Ki [2]: 1.8
- pKi [3]: 7.04

SMILES: COc1cccc2c1CCCC2CCC[N+]1(C)CC[N+](C)(C2CCCCC2)CC1 (stereo unspecified)
- pKi [1]: 5.77
- inhibition at 100 µM (SK-N-SH [6]): 30%
- pKi [3]: < 5.30
- Ratio Ki [7]: > 3
- pKi [5]: 6.82

SMILES: CC(C)=CCN1CC[C@]2(C)c3cc(O)ccc3C[C@H]1[C@H]2C [(+)-PENTAZOCINE]
- pKi [8]: 5.73

SMILES: COc1cccc2c1CCCC2CCCN1CCNCC1 (stereo unspecified)
- pKi [1]: 6.23
- pKi [9]: < 6.06
- Ratio Ki [2]: 2.7
- pKi [3]: 6.66
- pKi [5]: 7.45

SMILES: COc1cccc2c1CCCC2CCC(=O)N1CCN(C2CCCCC2)CC1 (stereo unspecified)
- pKi [1]: 6.75
- Ratio Ki [2]: 1630
- pKi [3]: 9.96
- pKi [5]: 8.13

SMILES: COc1cccc2c1CCCC2CCCNCC(=O)NC1CCCCC1 (stereo unspecified)
- pKi [1]: 6.10
- pKi [3]: 5.41
- Ratio Ki [7]: 5
- pKi [5]: 5.91

SMILES: COc1cccc2c1CCCC2CCCN1CCCCC1 (stereo unspecified)
- pKi [1]: 7.39
- Ratio Ki [2]: 12
- pKi [3]: 8.47
- pKi [10]: 7.74
- pKi [5]: 7.95

SMILES: CC(=O)N1CCN(C)CC1
- pKi [1]: < 5.00
- pKi [3]: < 5.30
- pKi [5]: < 6.00

SMILES: Cc1ccccc1NC(=N)Nc1ccccc1C [DITOLYLGUANIDINE]
- pKi [1]: 7.49

SMILES: CCN1CCN(C2CCCCC2)CC1
- pKi [1]: 6.46
- Ratio Ki [2]: 5.6
- pKi [3]: 7.20
- pKi [5]: 7.19

SMILES: COc1cccc2c1CCCC2NCCN1CCC(C2CCCCC2)CC1 (stereo unspecified)
- pKi [1]: 7.13
- Ratio Ki [2]: 111
- pKi [3]: 9.17

SMILES: COc1cccc2c1CCCC2CCCN1CCN(C2CCCCC2)CC1 (stereo unspecified)
- pEC50 (SK-N-SH [4]): 5.00
- pKi [11]: 9.17

SMILES: C1CCC(N2CCNCC2)CC1
- pKi [1]: < 5.30
- pKi [3]: < 5.30
- pKi [5]: < 6.00

SMILES: CC(C(O)c1ccc(O)cc1)N1CCC(Cc2ccccc2)CC1 (racemic) [IFENPRODIL]
- pKi [5]: 7.99

SMILES: COc1cccc2c1CCCC2CCCCCN1CCC(C2CCCCC2)CC1 (stereo unspecified)
- pKi [1]: 7.14
- pKi [3]: 6.63
- Ratio Ki [7]: 3.3
- pKi [5]: 7.31

SMILES: COc1cccc2c1CCCC2CCCN1CCN(CCCC2CCCc3c(OC)cccc32)CC1 (stereo unspecified)
- pKi [1]: 6.92
- pKi [3]: < 5.30
- Ratio Ki [7]: > 42
- pKi [5]: 6.33

SMILES: COc1cccc2c1CCCC2CCCN1CCN(C(=O)C2CCCCC2)CC1 (stereo unspecified)
- pKi [1]: 6.52
- pKi [3]: < 5.30
- Ratio Ki [7]: > 16
- pKi [5]: 6.26

SMILES: CC(=O)N1CCN(C2CCCCC2)CC1
- pKi [1]: < 5.30
- pKi [3]: < 5.30
- pKi [5]: < 6.00

SMILES: C1CCC(CCCN2CCN(C3CCCCC3)CC2)CC1
- pEC50 (SK-N-SH [4]): 4.28
- Ratio Ki [2]: 19
- pKi [3]: 9.60
- pKi [5]: 8.33

SMILES: C1CCC(N2CCN(C3CCCCC3)CC2)CC1
- pKi [1]: 7.94
- Ratio Ki [2]: 5.6
- inhibition at 100 µM (SK-N-SH [6]): 4%
- pKi [3]: 8.69
- pKi [5]: 7.77

SMILES: c1ccc(CCN2CCN(c3ccccn3)CC2)cc1
- inhibition at 100 µM (SK-N-SH [6]): 38%

SMILES: O=C(C1CCCCC1)N1CCN(C2CCCCC2)CC1
- pKi [1]: 6.70
- Ratio Ki [2]: 56
- pKi [3]: 8.44
- pKi [5]: 6.64

SMILES: COc1cccc2c1CCCC2CCCN1CCC(O)(C2CCCCC2)CC1 (stereo unspecified)
- pKi [1]: 8.03
- pEC50 (SK-N-SH [4]): 4.80
- Ratio Ki [2]: 1.6
- pKi [3]: 8.25
- pKi [5]: 7.98

SMILES: COc1cccc2c1CCCC2CCCN1CC[N+](C)(C2CCCCC2)CC1 (stereo unspecified)
- pKi [1]: 7.89
- inhibition at 100 µM (SK-N-SH [6]): 22%
- pKi [3]: 6.47
- Ratio Ki [7]: 26
- pKi [5]: 7.64

SMILES: COc1cccc2c1CCCC2CCC[N+]1(C)CCN(C2CCCCC2)CC1 (stereo unspecified)
- pKi [1]: 8.17
- inhibition at 100 µM (SK-N-SH [6]): 26%
- pKi [3]: 7.20
- Ratio Ki [7]: 9.4
- pKi [5]: 7.49

SMILES: COc1cccc2c1CCCC2CCCN1CCC(C2CCCCC2)CC1 (stereo unspecified)
- pKi [1]: 7.73
- pEC50 (SK-N-SH [4]): 5.44
- pKi [3]: 6.84
- Ratio Ki [7]: 7.6
- pKi [5]: 8.13
